The target of series [1] is T1, Cytochrome P450 1A2 (Homo sapiens, UniProt P05177).
T1 sequence (P05177 whole entry): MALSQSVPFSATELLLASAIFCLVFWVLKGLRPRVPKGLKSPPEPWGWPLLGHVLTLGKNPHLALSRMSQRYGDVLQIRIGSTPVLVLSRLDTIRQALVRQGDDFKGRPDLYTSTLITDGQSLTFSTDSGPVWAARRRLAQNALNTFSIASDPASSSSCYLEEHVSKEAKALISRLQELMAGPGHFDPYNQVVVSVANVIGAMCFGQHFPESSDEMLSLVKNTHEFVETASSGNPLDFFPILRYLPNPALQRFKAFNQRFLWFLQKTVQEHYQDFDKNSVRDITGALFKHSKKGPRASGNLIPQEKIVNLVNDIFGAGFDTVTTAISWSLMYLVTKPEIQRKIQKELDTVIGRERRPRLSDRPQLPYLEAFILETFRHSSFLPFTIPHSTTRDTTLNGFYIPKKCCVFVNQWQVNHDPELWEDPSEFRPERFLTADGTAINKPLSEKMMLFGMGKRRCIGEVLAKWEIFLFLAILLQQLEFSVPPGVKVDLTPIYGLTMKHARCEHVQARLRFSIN
Kind of series: Activity of human CYP1A2 expressed in microsomes isolated from baculovirus infected insect cell assessed as enzyme-mediated 3-(4-((6-methoxy-1-methyl-1H-benzo[d]imidazol-2-yl)methoxy)phenyl)-2-(methylsulfinyl)propanamide formation at 20 uM after 2 hrs by radio-HPLC/LC-MS/MS analysis in presence of NADPH-generating system/SAM. Format: ADME.

For the next series, the target named is Cytochrome P450 3A5 (Homo sapiens, UniProt P20815). Put plainly: Activity of human CYP3A5 expressed in microsomes isolated from baculovirus infected insect cell assessed as enzyme-mediated 5-hydroxy-5-(4-((6-methoxy-1-methyl-1H-benzo[d]imidazol-2-yl)methoxy)benzyl)thiazolidine-2,4-dione formation at 20 uM after 2 hrs by radio-HPLC/LC-MS/MS analysis in presence of NADPH-generating system and NADPH-generating system/SAM. Format: ADME. An outline of the steps:
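cDNA-expressed human CYP3A5 in baculovirus-insect-cell microsomes (1 mg/ml protein) was incubated with [¹⁴C]rivoglitazone (20 μM) in 50 mM potassium phosphate (pH 7.4) or 100 mM Tris-HCl (pH 7.5). NADPH-generating system: 2 mM NADP⁺, 20 mM glucose 6-phosphate, 2 units/ml G6PDH, 10 mM MgCl₂. Incubation ran 2 h at 37°C with shaking; insect-cell control supersomes served as control. Acetonitrile stop, supernatant concentrated, then radio-HPLC, LC-MS and LC-MS/MS.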

Another series concerns Liver microsome. Put plainly: Drug metabolism in Sprague-Dawley rat liver microsomes assessed as formation of 3-(4-((6-methoxy-1-methyl-1H-benzo[d]imidazol-2-yl)methoxy)phenyl)-2-(methylsulfonyl)propanamide at 20 uM after 2 hrs by radio-HPLC/LC-MS/MS analysis in presence of NADPH-generating system/SAM. The class given is ADME.
A short description of series [2]: Drug metabolism in cynomolgus monkey liver microsomes assessed as formation of 2-amino-3-((1-carboxy-2-(4-((6-methoxy-1-methyl-1H-benzo[d]imidazol-2-yl)methoxy)phenyl)ethyl)disulfanyl)propanoic acid at 20 uM by radio-HPLC/LC-MS/MS analysis. The class given is ADME, Macaca fascicularis. For orientation: Liver microsomes are a subcellular fraction often used to study metabolism.

The target of series [3] is T1, Cytochrome P450 1A2. Put plainly: Activity of human CYP1A2 expressed in microsomes isolated from baculovirus infected insect cell assessed as enzyme-mediated 2-amino-3-((1-carboxy-2-(4-((6-methoxy-1-methyl-1H-benzo[d]imidazol-2-yl)methoxy)phenyl)ethyl)disulfanyl)propanoic acid formation at 20 uM after 2 hrs by radio-HPLC/LC-MS/MS analysis. The class given is ADME. In short, it runs like this: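 Baculovirus/insect-cell microsomes expressing single human CYPs, 1 mg/ml protein, with 50 mM potassium phosphate (pH 7.4) or 100 mM Tris-HCl (pH 7.5). NADPH-generating system: 2 mM NADP⁺, 20 mM glucose 6-phosphate, 2 units/ml G6PDH, 10 mM MgCl₂. [¹⁴C]rivoglitazone at 20 μM, 2 h at 37°C with shaking. Control used insect-cell control supersomes. Stopped with acetonitrile; supernatant concentrated under nitrogen; metabolites analysed by radio-HPLC, LC-MS and LC-MS/MS.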

Series [4] concerns the target T2, UDP-glucuronosyltransferase 1A3 (Homo sapiens, UniProt P35503).
T2 sequence (P35503 whole entry): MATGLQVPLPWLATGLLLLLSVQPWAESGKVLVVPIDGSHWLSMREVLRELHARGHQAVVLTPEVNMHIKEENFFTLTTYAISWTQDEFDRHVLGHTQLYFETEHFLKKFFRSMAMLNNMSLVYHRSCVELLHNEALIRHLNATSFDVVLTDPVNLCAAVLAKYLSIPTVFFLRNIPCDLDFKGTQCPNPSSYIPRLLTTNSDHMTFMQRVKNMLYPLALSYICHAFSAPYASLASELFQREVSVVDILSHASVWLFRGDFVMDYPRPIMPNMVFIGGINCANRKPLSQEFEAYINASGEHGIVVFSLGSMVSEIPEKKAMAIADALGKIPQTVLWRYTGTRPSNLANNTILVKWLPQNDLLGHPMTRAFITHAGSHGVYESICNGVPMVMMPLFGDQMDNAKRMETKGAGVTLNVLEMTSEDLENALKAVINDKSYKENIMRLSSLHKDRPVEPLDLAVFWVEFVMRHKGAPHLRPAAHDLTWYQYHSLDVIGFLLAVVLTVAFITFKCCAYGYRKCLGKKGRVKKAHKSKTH
Kind of series: Activity of human UGT1A3 expressed in microsomes isolated from baculovirus infected insect cell assessed as enzyme-mediated (2S,3S,4S,5R,6R)-3,4,5-trihydroxy-6-(5-(4-((6-methoxy-1-methyl-1H-benzo[d]imidazol-2-yl)methoxy)benzyl)-2,4-dioxothiazolidin-3-yl)tetrahydro-2H-pyran-2-carboxylic acid formation at 20 uM after 4 hrs by radio-HPLC/LC-MS/MS analysis in presence of UDPGA and UDPGA/SAM. The class given is ADME. An outline of the steps: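 Alamethicin (50 μg/mg protein, 15 min on ice) pretreated expressed human UGT microsomes (1 mg/ml protein) from baculovirus-infected insect cells. Incubation with [¹⁴C]rivoglitazone (20 μM) in 100 mM Tris-HCl (pH 7.5) with 10 mM MgCl₂, started by 5 mM UDPGA, 4 h at 37°C with shaking. UGT insect-cell control supersomes were run alongside. Acetonitrile stop, concentrated supernatant analysed by radio-HPLC, LC-MS and LC-MS/MS.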

Series [5] in a line: Drug metabolism in monkey hepatocytes assessed as formation of (2S,3S,4S,5R,6R)-6-((1-carboxy-2-(4-((6-methoxy-1-methyl-1H-benzo[d]imidazol-2-yl)methoxy)phenyl)ethylthio)carbonylamino)-3,4,5-trihydroxytetrahydro-2H-pyran-2-carboxylic acid at 30 uM after 3 hrs by radio-HPLC/LC-MS/MS analysis in presence of UDPGA and UDPGA/SAM. The note with it: cynomolgus monkey.

Cytochrome P450 3A5, sequence (P20815 whole entry): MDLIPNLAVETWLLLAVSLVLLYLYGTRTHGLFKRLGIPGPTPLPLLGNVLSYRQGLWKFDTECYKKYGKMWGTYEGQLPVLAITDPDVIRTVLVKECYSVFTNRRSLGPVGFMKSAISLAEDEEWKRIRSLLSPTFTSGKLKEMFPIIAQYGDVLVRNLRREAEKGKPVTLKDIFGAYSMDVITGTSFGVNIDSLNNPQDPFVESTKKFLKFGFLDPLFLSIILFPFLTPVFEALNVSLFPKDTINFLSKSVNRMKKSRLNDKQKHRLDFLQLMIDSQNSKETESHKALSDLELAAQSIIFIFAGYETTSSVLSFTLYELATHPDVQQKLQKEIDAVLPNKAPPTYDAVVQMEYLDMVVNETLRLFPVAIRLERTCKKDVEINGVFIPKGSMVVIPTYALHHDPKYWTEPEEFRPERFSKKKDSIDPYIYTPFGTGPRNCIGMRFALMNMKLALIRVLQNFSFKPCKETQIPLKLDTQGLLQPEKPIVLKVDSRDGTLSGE

For the molecule `COc1ccc2nc(COc3ccc(C[14CH]4SC(=O)NC4=O)cc3)n(C)c2c1.Cl` (racemic), the Drug metabolism entry on Cytochrome P450 1A2 [1] is “metabolite_not_detected”; at Cytochrome P450 3A5 it was “metabolite_detected”; in the series on Liver microsome, “metabolite_detected”; in series [2] it was “metabolite_not_detected”; at Cytochrome P450 1A2 [3], “metabolite_not_detected”; in series [4], “metabolite_detected”. In addition, the Drug metabolism result in series [5] is reported as “metabolite_detected”.
